In brackets after ≈: the same amount, converted by molar mass. Activity calls are given as the source filed them. The rule behind the calls is not given here.
Assays:
[1] = tested on: Pseudomonas aeruginosa; assay: Antibacterial activity against Pseudomonas aeruginosa ATCC 27853 at 1 to 1000 ug/ml after overnight incubation by disc diffusion method; type: functional
Outline: (§1)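 Disc diffusion on Mueller-Hinton agar. Plates seeded with 0.1 ml bacterial suspension (2 × 10^6 cfu/ml). Sterile 6 mm paper discs were impregnated with compound solutions at 1–1000 µg/ml and incubated at 37 °C overnight. Read-out was the diameter of the clear inhibition zone. Stocks were 1 mg/ml in 4% Tween 80 or 4% propylene glycol.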

[2] = tested on: Micrococcus luteus; assay: Antibacterial activity against Micrococcus luteus AGD1; type: functional
Outline: (§2)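 MIC by broth and agar dilution. Broth: 0.1 ml suspension (2 × 10^6 cfu/ml) in Mueller-Hinton broth with test drug at 1–1000 µg/ml, 37 °C overnight. Agar: serial drug dilutions in Mueller-Hinton agar, spot-inoculated with 2 × 10^6 cfu/spot, 37 °C for 24 h. MIC was the lowest concentration with no visible growth. Antibiotic controls were included.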

[3] = tested on: Shigella flexneri; assay: Antibacterial activity against Shigella flexneri DN13; type: functional; outline: as §2
[4] = tested on: Pseudomonas aeruginosa; assay: Antibacterial activity against Pseudomonas aeruginosa ATCC 27853; type: functional; outline: as §2
[5] = tested on: Shigella dysenteriae; assay: Antibacterial activity against Shigella dysenteriae isolate 3 at 1 to 1000 ug/ml after overnight incubation by disc diffusion method; type: functional
[6] = tested on: Enterococcus faecalis; assay: Antibacterial activity against Enterococcus faecalis isolate 29212 at 1 to 1000 ug/ml after overnight incubation by disc diffusion method; type: functional; outline: as §1
[7] = tested on: Salmonella typhimurium; assay: Antibacterial activity against Salmonella Typhimurium isolate 11; type: functional, Salmonella enterica subsp. enterica serovar Typhimurium; conditions: Salmonella enterica; outline: as §2
[8] = tested on: Staphylococcus aureus; assay: Antibacterial activity against Staphylococcus aureus ATCC 25923; type: functional; outline: as §2
[9] = tested on: Vibrio parahaemolyticus; assay: Antibacterial activity against Vibrio parahaemolyticus isolate 72016 at 1 to 1000 ug/ml after overnight incubation by disc diffusion method; type: functional; outline: as §1
[10] = tested on: Salmonella typhi; assay: Antibacterial activity against Salmonella typhi DIRW at 1 to 1000 ug/ml after overnight incubation by disc diffusion method; type: functional; conditions: Salmonella enterica subsp. enterica serovar Typhi
[11] = tested on: Candida albicans; assay: Antifungal activity against Candida albicans at 1 to 1500 ug/ml after 96 hrs by disc diffusion method; type: functional
Outline: (§3)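 Disc diffusion on Sabouraud dextrose agar. Plates seeded with 0.1 ml fungal spore suspension (2 × 10^5 spores/ml). Sterile 6 mm discs were impregnated with compound solutions at 1–1500 µg/ml and incubated at 28 °C for 96 h. Read-out was the clear inhibition zone. Strains were clinical isolates.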

[12] = tested on: Candida albicans; assay: Antifungal activity against Candida albicans after 96 hrs by dry weight calculation; type: functional, organism-based
Outline: (§4)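 Fungicidal testing with double-fold drug dilutions in Sabouraud dextrose broth. Tubes inoculated with 1 ml spore suspension (2 × 10^5 spores/ml) and shaken at 200 rpm at 28 °C for 96 h. Drug was added at mid-logarithmic growth. Growth was measured as sample dry weight after drying at 60 °C.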

[13] = tested on: Bacillus subtilis; assay: Antibacterial activity against Bacillus subtilis UC564; type: functional; outline: as §2
[14] = tested on: Klebsiella pneumoniae; assay: Antibacterial activity against Klebsiella pneumoniae isolate J/1/4; type: functional; outline: as §2
[15] = tested on: Shigella dysenteriae; assay: Antibacterial activity against Shigella dysenteriae isolate 3; type: functional
[16] = tested on: Aspergillus niger; assay: Antifungal activity against Aspergillus niger at 1 to 1500 ug/ml after 96 hrs by disc diffusion method; type: functional; outline: as §3
[17] = tested on: Vibrio cholerae; assay: Antibacterial activity against Vibrio cholerae isolate 7201; type: functional
[18] = tested on: Candida tropicalis; assay: Antifungal activity against Candida tropicalis after 96 hrs; type: functional
Outline: (§5)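 Clinical isolates grown on Sabouraud dextrose agar at 28 °C. MIC was set by broth dilution in Sabouraud dextrose broth (0.1 ml of 2 × 10^5 spores/ml, 1–1500 µg/ml) or by agar dilution (2 × 10^5 spores/spot), with an antibiotic control, at 28 °C for 96 h. The lowest concentration with no visible growth was taken.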

[19] = tested on: Staphylococcus aureus; assay: Antibacterial activity against Staphylococcus aureus ATCC 25923 at 1 to 1000 ug/ml after overnight incubation by disc diffusion method; type: functional; outline: as §1
[20] = tested on: Vibrio parahaemolyticus; assay: Antibacterial activity against Vibrio parahaemolyticus isolate 72016; type: functional; outline: as §2
[21] = tested on: Cryptococcus neoformans; assay: Antifungal activity against […] at 1 to 1500 ug/ml after 96 hrs by disc diffusion method; type: functional, organism-based; outline: as §3
[22] = tested on: Klebsiella pneumoniae; assay: Antibacterial activity against Klebsiella pneumoniae isolate J/1/4 at 1 to 1000 ug/ml after overnight incubation by disc diffusion method; type: functional; outline: as §1
[23] = tested on: Candida tropicalis; assay: Antifungal activity against Candida tropicalis at 1 to 1500 ug/ml after 96 hrs by disc diffusion method; type: functional; outline: as §3
[24] = tested on: Micrococcus luteus; assay: Antibacterial activity against Micrococcus luteus AGD1 at 1 to 1000 ug/ml after overnight incubation by disc diffusion method; type: functional; outline: as §1
[25] = tested on: Shigella flexneri; assay: Antibacterial activity against Shigella flexneri DN13 at 1 to 1000 ug/ml after overnight incubation by disc diffusion method; type: functional; outline: as §1
[26] = tested on: Salmonella typhimurium; assay: Antibacterial activity against Salmonella Typhimurium isolate 11 at 1 to 1000 ug/ml after overnight incubation by disc diffusion method; type: functional, organism-based; conditions: Salmonella enterica subsp. enterica serovar Typhimurium; outline: as §1
[27] = tested on: Escherichia coli; assay: Antibacterial activity against Escherichia coli ATCC 25938; type: functional; outline: as §2
[28] = tested on: Salmonella typhi; assay: Antibacterial activity against Salmonella typhi DIRW; type: functional, Salmonella enterica subsp. enterica serovar Typhi; conditions: Salmonella enterica
[29] = tested on: Candida albicans; assay: Antifungal activity against Candida albicans after 96 hrs; type: functional; outline: as §5
[30] = tested on: Aspergillus niger; assay: Antifungal activity against Aspergillus niger after 96 hrs by dry weight calculation; type: functional, organism-based; outline: as §4
[31] = tested on: Vibrio cholerae; assay: Antibacterial activity against Vibrio cholerae isolate 720 at 1 to 1000 ug/ml after overnight incubation by disc diffusion method; type: functional
[32] = tested on: Vibrio cholerae; assay: Antibacterial activity against Vibrio cholerae isolate 7201 at 1 to 1000 ug/ml after overnight incubation by disc diffusion method; type: functional
[33] = tested on: Enterococcus faecalis; assay: Antibacterial activity against Streptococcus faecalis isolate 29212; type: functional; outline: as §2
[34] = tested on: Bacillus subtilis; assay: Antibacterial activity against Bacillus subtilis UC564 at 1 to 1000 ug/ml after overnight incubation by disc diffusion method; type: functional; outline: as §1
[35] = tested on: Aspergillus niger; assay: Antifungal activity against Aspergillus niger after 96 hrs; type: functional; outline: as §5
[36] = tested on: Escherichia coli; assay: Antibacterial activity against Escherichia coli ATCC 25938 at 1 to 1000 ug/ml after overnight incubation by disc diffusion method; type: functional; outline: as §1
[37] = tested on: Staphylococcus aureus; assay: Antibacterial activity against Staphylococcus aureus ATCC 25923 at 10 to 80 ug/ml after overnight incubation by broth dilution method; type: functional, organism-based
Outline: (§6)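 Bactericidal testing with double-fold drug dilutions in Mueller-Hinton broth. Tubes inoculated with 1 ml suspension (2 × 10^6 cfu/ml) and shaken at 200 rpm at 37 °C for 24 h. Drug was added at mid-logarithmic growth. Viable colony counts were taken from 1.0 ml aliquots plated on nutrient agar.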

[38] = tested on: Pseudomonas aeruginosa; assay: Antibacterial activity against Pseudomonas aeruginosa ATCC 27853 at 10 to 80 ug/ml after overnight incubation by broth dilution method; type: functional, organism-based; outline: as §6
[39] = tested on: Bacillus subtilis; assay: Antibacterial activity against Bacillus subtilis UC564 at 10 to 80 ug/ml after overnight incubation by broth dilution method; type: functional, organism-based; outline: as §6
[40] = tested on: Escherichia coli; assay: Antibacterial activity against Escherichia coli ATCC 25938 at 10 to 80 ug/ml after overnight incubation by broth dilution method; type: functional, organism-based; outline: as §6
[41] = tested on: Shigella dysenteriae; assay: Antibacterial activity against Shigella dysenteriae isolate 3 at 10 to 80 ug/ml after overnight incubation by broth dilution method; type: functional, organism-based
[42] = tested on: Vibrio cholerae; assay: Antibacterial activity against Vibrio cholerae isolate 7201 at 10 to 80 ug/ml after overnight incubation by broth dilution method; type: functional, organism-based
[43] = tested on: Cryptococcus neoformans; assay: Antifungal activity against […] after 96 hrs; type: functional; outline: as §5

Compound	diameter of the inhibition zone (DIZ) [1]	MIC [2]	MIC [3]	MIC [4]	diameter of the inhibition zone (DIZ) [5]	diameter of the inhibition zone (DIZ) [6]	MIC [7]	MIC [8]	diameter of the inhibition zone (DIZ) [9]	diameter of the inhibition zone (DIZ) [10]	MIC [13]	MIC [14]	MIC [15]	MIC [17]	diameter of the inhibition zone (DIZ) [19]	MIC [20]	diameter of the inhibition zone (DIZ) [22]	diameter of the inhibition zone (DIZ) [24]	diameter of the inhibition zone (DIZ) [25]	diameter of the inhibition zone (DIZ) [26]	other results
O=C(c1ccccc1)c1c(-c2ccccc2)cc2c3ccccc3ccn12	8.1 mm	500 µg/mL (≈ 1440 µM)	500 µg/mL (≈ 1440 µM)	128 µg/mL (≈ 368 µM)	8 mm	inactive	> 500 µg/mL	128 µg/mL (≈ 368 µM)	inactive	inactive	32 µg/mL (≈ 92.1 µM)	64 µg/mL (≈ 184 µM)	128 µg/mL (≈ 368 µM)	64 µg/mL (≈ 184 µM)	8.5 mm	500 µg/mL (≈ 1440 µM)	10.5 mm	inactive	inactive	inactive	diameter of the inhibition zone (DIZ) [11]: 30 mm; Activity [12]: Dose-dependent effect; diameter of the inhibition zone (DIZ) [16]: 12 mm; MIC [18]: 1000 µg/mL (≈ 2880 µM); diameter of the inhibition zone (DIZ) [21]: inactive; diameter of the inhibition zone (DIZ) [23]: 10 mm; MIC [27]: 32 µg/mL (≈ 92.1 µM); MIC [28]: > 500 µg/mL; MIC [29]: 500 µg/mL (≈ 1440 µM); Activity [30]: Dose-dependent effect; diameter of the inhibition zone (DIZ) [31]: 9 mm; diameter of the inhibition zone (DIZ) [32]: 9 mm; MIC [33]: 500 µg/mL (≈ 1440 µM); diameter of the inhibition zone (DIZ) [34]: 10.2 mm; MIC [35]: 500 µg/mL (≈ 1440 µM); diameter of the inhibition zone (DIZ) [36]: 10 mm
CCOC(=O)c1c(C(=O)OCC)c2ccc3ccccc3n2c1C(=O)c1ccccc1	9.7 mm	500 µg/mL (≈ 1200 µM)	> 500 µg/mL	32 µg/mL (≈ 77 µM)	11.1 mm	inactive	> 500 µg/mL	64 µg/mL (≈ 154 µM)	9.3 mm	inactive	16 µg/mL (≈ 38.5 µM)	256 µg/mL (≈ 616 µM)	32 µg/mL (≈ 77 µM)	128 µg/mL (≈ 308 µM)	10.2 mm	64 µg/mL (≈ 154 µM)	8.6 mm	inactive	inactive	inactive	Activity [37]: Active; Activity [38]: Active; Activity [39]: Active; Activity [40]: Active; Activity [41]: Active; Activity [42]: Active; MIC [27]: > 500 µg/mL; MIC [28]: 500 µg/mL (≈ 1200 µM); diameter of the inhibition zone (DIZ) [31]: 7.7 mm; diameter of the inhibition zone (DIZ) [32]: 7.7 mm; MIC [33]: 500 µg/mL (≈ 1200 µM); diameter of the inhibition zone (DIZ) [34]: 10 mm; diameter of the inhibition zone (DIZ) [36]: 8.1 mm
OC(Cn1cncn1)(Cn1cncn1)c1ccc(F)cc1F [FLUCONAZOLE]	–	–	–	–	–	–	–	–	–	–	–	–	–	–	–	–	–	–	–	–	MIC [43]: 8 µg/mL (≈ 26.1 µM); MIC [18]: 8 µg/mL (≈ 26.1 µM); MIC [29]: 4 µg/mL (≈ 13.1 µM); MIC [35]: 10 µg/mL (≈ 32.7 µM)
N#Cc1cc2ccccn2c1C(=O)c1ccccc1	inactive	256 µg/mL (≈ 1040 µM)	500 µg/mL (≈ 2030 µM)	> 500 µg/mL	9 mm	inactive	500 µg/mL (≈ 2030 µM)	32 µg/mL (≈ 130 µM)	7.5 mm	inactive	16 µg/mL (≈ 65 µM)	64 µg/mL (≈ 260 µM)	128 µg/mL (≈ 520 µM)	16 µg/mL (≈ 65 µM)	12.1 mm	256 µg/mL (≈ 1040 µM)	8.9 mm	7.5 mm	inactive	inactive	Activity [37]: Active; Activity [38]: Active; Activity [39]: Active; Activity [40]: Active; Activity [41]: Active; Activity [42]: Active; MIC [27]: > 500 µg/mL; MIC [28]: 500 µg/mL (≈ 2030 µM); diameter of the inhibition zone (DIZ) [31]: 10 mm; diameter of the inhibition zone (DIZ) [32]: 10 mm; MIC [33]: 500 µg/mL (≈ 2030 µM); diameter of the inhibition zone (DIZ) [34]: 9.7 mm; diameter of the inhibition zone (DIZ) [36]: inactive

— ChEMBL document CHEMBL1781935, “Amberlite-IRA-402 (OH) ion exchange resin mediated synthesis of indolizines, pyrrolo [1,2-a] quinolines and isoquinolines: antibacterial and antifungal evaluation of the products” (2011)
